Measured values: paper PMC9884082 (Journal of Medicinal Chemistry, 2023)
Where “and” joins values, the source holds several entries; their conditions need not be identical. Identical values can stand only once. Entries after “also recorded” stand apart in the source; their conditions may differ. One block for each compound: values may come before it.

Columns and labels:
[1] = system: CD133+/CXCR4+ (Dual Hi) HT-29 xenografts; experiment: Dual Hi HT-29 xenograft after FUOX enrichment, oral G2C or IP G2.2; type: in vivo, NCr nude mice; settings: for tumor growth compared to vehicle: experiment 2, G2.2 100 mg/kg IP 3 times/week, G2C 100 mg/kg PO 5 times/week, 3 weeks
How it was run: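 1 × 10⁵ CD133⁺/CXCR4⁺ HT-29 cells were injected subcutaneously into NCr nude mice. Palpable tumors received 50 mg/kg 5-FU plus 5 mg/kg oxaliplatin IP weekly for 3 weeks. Mice were randomized to vehicle or test compound 100 mg/kg PO 5 times/week for 3 weeks, or, in a second experiment, parent 100 mg/kg IP 3 times/week. Xenograft single cells were assessed for 1–3° spheroids. CD133/CXCR4/LGR5 cells were quantified by flow cytometry (30 min staining, 4 °C).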

colon xenografts = settings: cited from earlier work
[2] = system: pooled normal human plasma; experiment: Human plasma clotting time; type: biochemical; settings: ∼34 to ∼68 s
How it was run: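 APTT was run in a fibrometer by one-stage recalcification. Test compound was mixed with citrated pooled normal human plasma and prewarmed APTT reagent (ellagic acid). After 4 min at 37 °C, clotting was started with prewarmed 25 mM CaCl₂ and time to clot recorded. A quadratic trend line fitted to the data gave the concentration doubling clotting time.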

HT-29 xenografts = experiment: HT-29 xenograft after FUOX enrichment, IP G2C, FUOX or G2C+FUOX; type: in vivo, NCr nude mice
How it was run: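 1 × 10⁶ unsorted HT-29 cells were injected subcutaneously into NCr nude mice. Palpable tumors received 25 mg/kg 5-fluorouracil plus 2 mg/kg oxaliplatin IP weekly for 3 weeks. Mice were randomized to vehicle, test compound 50 mg/kg IP three times/week (8 doses), continued 5-FU/oxaliplatin, or both. Tumor volume was followed to sacrifice (n = 2/group) and compared with vehicle.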

[3] = Mouse tail bleeding study; type: in vivo, wild-type ICR mice; settings: IV; NSGMs 1–100 mg/kg, enoxaparin 224 μg/kg
[4] = system: intestinal crypt-derived organoids; experiment: Ex vivo intestinal crypt-derived organoids from treated mice; type: in vivo
HT-29 monolayer culture = experiment: Cell proliferation; type: cell-based, human; settings: MTT, 60-72 h
How it was run: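 HT-29 cells kept as monolayers in DMEM:F-12 with 10% FBS and 1% penicillin/streptomycin, passaged before 70% confluence. About 2.5 × 10³ cells/well were incubated overnight (37 °C, 5% CO₂), then exposed to test compound for 60–72 h. MTT (5 mg/mL stock in PBS) was added for 2–3 h and crystals dissolved in DMSO. A590 was read and growth expressed as percent of vehicle; ≥3 replicates.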

[5] = system: colon cancer cell line HT-29 spheroids; experiment: Spheroid inhibition assay; type: cell-based, human
How it was run: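 HT-29 cells (≤6 passages) were seeded at 100–300 cells/well in low-adhesion plates. Medium was stem cell medium: DMEM:F12 with B27, 20 ng/mL EGF and 10 ng/mL FGF. After brief incubation, vehicle or test compound was added. After 3–7 days, spheroids of 50–150 μm were counted by phase-contrast microscopy as percent of vehicle. IC50 came from normalized sigmoidal regression; ≥3 replicates.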

[6] = HT-29 spheroids, relative to G2.2

Compound: O=c1c(OS(=O)(=O)[O-])c(-c2ccc(OS(=O)(=O)[O-])c(OS(=O)(=O)[O-])c2)oc2cc(OS(=O)(=O)[O-])cc(OCCCOc3cc(OS(=O)(=O)[O-])cc4oc(-c5ccc(OS(=O)(=O)[O-])c(OS(=O)(=O)[O-])c5)c(OS(=O)(=O)[O-])c(=O)c34)c12.[Na+].[Na+].[Na+].[Na+].[Na+].[Na+].[Na+].[Na+] [G2.2, Sodium 4-(5-(3-((2-(3,4-Bis(sulfonatooxy)phenyl)-4-oxo-3,7-bis(sulfonatooxy)-4H-chromen-5-yl)oxy)propoxy)-4-oxo-3,7-bis(sulfonatooxy)-4H-chromen-2-yl)-1,2-phenylene Bis(sulfate)]
tumor growth compared to vehicle [1]: seemed to reduce tumor growth
expression of BMI-1 (CSC self-renewal marker) (colon xenografts): significant reduction in the expression of BMI-1
expression of colon CSC markers (colon xenografts): inhibited the expression of CD133^+, CXCR4^+, DCAMLK1, and/or LGR5 markers
growth of colon xenografts and toxicity (colon xenografts; parenterally administered): inhibits the growth of colon xenografts without any toxicity to vital organs or bleeding consequences
concentration required for 2-fold increase in APTT [2]: 900 µM

Compound: CC(C)CCC[C@@H](C)[C@H]1CC[C@H]2[C@@H]3CC=C4C[C@@H](OCCOc5cc(-c6oc7cc(OS(=O)(=O)[O-])cc(OCCCOc8cc(OS(=O)(=O)[O-])cc9oc(-c%10ccc(OS(=O)(=O)[O-])c(OS(=O)(=O)[O-])c%10)c(OS(=O)(=O)[O-])c(=O)c89)c7c(=O)c6OS(=O)(=O)[O-])ccc5OS(=O)(=O)[O-])CC[C@]4(C)[C@H]3CC[C@]12C.[Na+].[Na+].[Na+].[Na+].[Na+].[Na+].[Na+] [G2C, Sodium 4-(5-(3-((2-(3-(2-(((8S,9S,10R,13R,14S,17R)-10,13-Dimethyl-17-((R)-6-methylheptan-2-yl)-2,3,4,7,8,9,10,11,12,13,14,15,16,17-tetradecahydro-1H-cyclopenta[a]phenanthren-3-yl)oxy)ethoxy)-4-(sulfonatooxy)phenyl)-4-oxo-3,7-bis(sulfonatooxy)-4H-chromen-5-yl)oxy)propoxy)-4-oxo-3,7-bis(sulfonatooxy)-4H-chromen-2-yl)-1,2-phenylene Bis(sulfate)]
animal weight ([1]; daily oral G2C): did not lose weight
bleeding at the site of injection or in organs ([1]; daily oral G2C): no obvious sign of major bleeding
3° spheroid formation from xenograft-derived cells ([1]; experiment 1, G2C 100 mg/kg PO): significantly inhibited
Dual Hi cell-induced tumor growth ([1]; experiment 1, G2C 100 mg/kg PO 5 times/week for 3 weeks): significantly inhibited Dual Hi cell-induced tumor growth
tumor growth compared to vehicle [1]: seemed to reduce tumor growth; also recorded: higher growth inhibition
proportion of CD133+/CXCR4+ (Dual Hi) and LGR5 cells in xenografts ([1]; flow cytometry, oral G2C): significantly lower
blood chemistry compared to vehicle ([1]; oral G2C): did not produce any significant change in blood chemistry
inhibition of xenografts compared to vehicle (HT-29 xenografts; G2C 50 mg/kg IP (Figure 6B)): 30%
animal weight (HT-29 xenografts; G2C 50 mg/kg IP alone or with FUOX): no significant change in animal weight
expression of DCAMKL1 and BMI-1 in xenograft lysate (HT-29 xenografts; Western blots): inhibition in the expression of DCAMKL1 (CSC marker) and BMI-1 (self-renewal marker)
3 and 4° spheroid formation from xenograft-derived cells (HT-29 xenografts; ex vivo in CSC media, compared to vehicle): significant inhibition of self-renewing CSCs
concentration required for 2-fold increase in APTT [2]: ~300 µM
blood loss, tail bleeding [3]: did not exhibit much tail bleeding phenotype
ex vivo growth of organoids derived from intestinal crypts ([4]; after IP G2C 50 mg/kg alone or with FUOX): did not inhibit ex vivo growth of organoids derived from intestinal crypts
intestinal crypt-derived organoid growth ([4]; after oral G2C 100 mg/kg 5 times/week for 3 weeks): did not reduce intestinal crypt-derived organoid growths
cytotoxicity under monolayer conditions (HT-29 monolayer culture): significantly cytotoxic at ∼100 μM

Compound: O=c1cc(-c2ccc(OS(=O)(=O)[O-])cc2)oc2cc(OS(=O)(=O)[O-])cc(OCC3CCC(COc4cc(OS(=O)(=O)[O-])cc5oc(-c6ccc(OS(=O)(=O)[O-])cc6)cc(=O)c45)CC3)c12.[Na+].[Na+].[Na+].[Na+] (stereo not drawn) [MAD1, Sodium 4-Oxo-5-((4-(((4-oxo-7-(sulfonatooxy)-2-(4-(sulfonatooxy)phenyl)-4H-chromen-5-yl)oxy)methyl)cyclohexyl)methoxy)-2-(4-(sulfonatooxy)phenyl)-4H-chromen-7-yl Sulfate]
fold weaker than G2.2 (spheroid potency) [5, 6]: about 1.6 fold
fold lower potency than MQD1 ([5]; eight (MQD1) to four (MAD1) sulfate groups): 11.4 fold
cytotoxicity under monolayer conditions (HT-29 monolayer culture): did not display significant cytotoxicity

Compound: O=c1c(OS(=O)(=O)[O-])c(-c2ccc(OS(=O)(=O)[O-])c(OS(=O)(=O)[O-])c2)oc2cc(OS(=O)(=O)[O-])cc(OCC3CCC(COc4cc(OS(=O)(=O)[O-])cc5oc(-c6ccc(OS(=O)(=O)[O-])c(OS(=O)(=O)[O-])c6)c(OS(=O)(=O)[O-])c(=O)c45)CC3)c12.[Na+].[Na+].[Na+].[Na+].[Na+].[Na+].[Na+].[Na+] (stereo not drawn) [MQD1, Sodium 4-(5-((4-(((2-(3,4-Bis(sulfonatooxy)phenyl)-4-oxo-3,7-bis(sulfonatooxy)-4H-chromen-5-yl)oxy)methyl)cyclohexyl)methoxy)-4-oxo-3,7-bis(sulfonatooxy)-4H-chromen-2-yl)-1,2-phenylene Bis(sulfate)]
fold better than G2.2 (spheroid potency, IC50 gain) [5, 6]: 7.3 fold and ~9 fold
cytotoxicity under monolayer conditions (HT-29 monolayer culture): did not display significant cytotoxicity

Continued, in another order:

concentration required for 2-fold increase in APTT [2]: ~37 µM
Compound: CC(C)CCC[C@@H](C)[C@H]1CC[C@H]2[C@@H]3CC=C4C[C@@H](OCCCCCCCCOc5cc(-c6oc7cc(OS(=O)(=O)[O-])cc(OCCCOc8cc(OS(=O)(=O)[O-])cc9oc(-c%10ccc(OS(=O)(=O)[O-])c(OS(=O)(=O)[O-])c%10)c(OS(=O)(=O)[O-])c(=O)c89)c7c(=O)c6OS(=O)(=O)[O-])ccc5OS(=O)(=O)[O-])CC[C@]4(C)[C@H]3CC[C@]12C.[Na+].[Na+].[Na+].[Na+].[Na+].[Na+].[Na+] [G8C, Sodium 4-(5-(3-((2-(3-((8-(((8S,9S,10R,13R,14S,17R)-10,13-Dimethyl-17-((R)-6-methylheptan-2-yl)-2,3,4,7,8,9,10,11,12,13,14,15,16,17-tetradecahydro-1H-cyclopenta[a]phenanthren-3-yl)oxy)octyl)oxy)-4-(sulfonatooxy)phenyl)-4-oxo-3,7-bis(sulfonatooxy)-4H-chromen-5-yl)oxy)propoxy)-4-oxo-3,7-bis(sulfonatooxy)-4H-chromen-2-yl)-1,2-phenylene Bis(sulfate)]
blood loss, tail bleeding [3]: did not exhibit much tail bleeding phenotype
cytotoxicity under monolayer conditions (HT-29 monolayer culture): significantly cytotoxic at ∼100 μM

fold better than G2.2 (spheroid potency, IC50 gain) [5, 6]: 1.7 fold
Compound: O=c1c(OS(=O)(=O)[O-])c(-c2ccc(OS(=O)(=O)[O-])cc2OS(=O)(=O)[O-])oc2cc(OS(=O)(=O)[O-])cc(OCC3CCC(COc4cc(OS(=O)(=O)[O-])cc5oc(-c6ccc(OS(=O)(=O)[O-])cc6OS(=O)(=O)[O-])c(OS(=O)(=O)[O-])c(=O)c45)CC3)c12.[Na+].[Na+].[Na+].[Na+].[Na+].[Na+].[Na+].[Na+] (stereo not drawn) [MMD1, Sodium 4-(5-((4-(((2-(2,4-Bis(sulfonatooxy)phenyl)-4-oxo-3,7-bis(sulfonatooxy)-4H-chromen-5-yl)oxy)methyl)cyclohexyl)methoxy)-4-oxo-3,7-bis(sulfonatooxy)-4H-chromen-2-yl)-1,3-phenylene Bis(sulfate)]
cytotoxicity under monolayer conditions (HT-29 monolayer culture): did not display significant cytotoxicity

concentration required for 2-fold increase in APTT [2]: 3 µM
blood loss, tail bleeding [3]: significantly higher blood loss
Compound: enoxaparin [reference compound]
